NALP3 yeast inh: NALP3 inflammasome inhibitors in reconstituted yeast, primary screen, luminescence, uHTS; Yeast reconstituted NLRP3/ASC/caspase-1, beta-gal luminescence, 24 h; inhibition, % at 10 µM; actives 0.39% (n = 330,000); AID 2825, 2010;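 active means inhibition of 50% or more; inactive means inhibition below 50%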
PolyA inhibitor: polyadenylation inhibitors in yeast reporter cells, primary screen, luminescence, S. cerevisiae | S. cerevisiae SKY197-pL101 polyadenylation reporter, beta-gal luminescence; efflux-impaired pdr1/pdr3 knockout yeast; score 100 = 6 SD above DMSO | activity score, % at 12 µM | actives 0.02% (n = 300,000) | AID 1875, 2009;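 active means lowest replicate activity score at least 50, where 100 means six control SD above control mean; inconclusive means lowest score under 50 but half or more replicates reach 50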;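 further: yeast exposed to compound for 9 h at 30 °C; higher score means more reporter readthrough which indicates perturbed polyadenylation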
L major viab: Leishmania major promastigote growth inhibition, primary screen. Leishmania major promastigotes, resazurin fluorescence viability. inhibition, % at 10 µM. actives 9% (n = 200,000). AID 1063, 2008; in the data active means inhibition above about 50%;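 further: promastigotes grown with compound for 44 hours at 28 °C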
Calb FLC: C. albicans growth inhibition with fluconazole, primary screen, CaCi-2 strain, Alamar Blue fluorescence. C. albicans CaCi-2 + fluconazole, 48 h. growth inhibition, % (no concentration beside the values). actives 0.57% (n = 300,000). AID 1979, 2009;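 active means growth inhibition above about 58% in most replicates, limit read from the data, passing the limit was not always enough; inconclusive means exactly half the replicates above a set limit; inactive means most replicates below a set limit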;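 further: all wells also contain fluconazole at 8 µg/ml as a sub-toxic cotreatment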
T cruzi inh: inhibitors of intracellular T. cruzi growth, primary screen, luminescence, NIH3T3 host cells | actives 1.4% (n = 300,000) | T. cruzi beta-gal in NIH3T3, 90 h | inhibition, % (test concentration not listed);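 active means mean inhibition across valid replicates above about 55%, limit read from the data; inconclusive means mean below that limit but half or more replicates reach it; inactive means mean below it, under half of replicates reach it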;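 further: signal also drops with host cell toxicity which is not excluded here; higher percent means less beta-gal luminescence so fewer parasites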
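Material: NIH/3T3 host cells with β-galactosidase reporter T. cruzi; Input: 5,000 host fibroblasts per well; Medium: DMEM, 2% fetal bovine serum; Compound: 50 nL DMSO compound solution per well; Schedule: 3 h host attachment, then at least 90 h co-culture; Detection: luminescent β-galactosidase signal after 60 min lysis.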
NALP1 yeast inh: NALP1 inflammasome inhibitors in reconstituted yeast, colorimetric, S. cerevisiae, triplicate retest; S. cerevisiae NALP1/ASC/caspase-1 growth, X-gal OD620, 72 h; inhibition, % at 10 µM; actives 0.61% (n = 280,000); AID 2071, 2009; in the data active means inhibition mostly above about 24%, no sharp cut-off; inactive means mostly below about 32%
Large screens that a line does not name were inactive. The full list was thinned out, with hits kept by preference.

CN(C)S(=O)(=O)c1cccc(NC(=O)CN2C(=O)NC(Cc3c[nH]c4ccccc34)C2=O)c1 (stereo not given)	none (no result: NALP3 yeast inh)
Cc1ccc(Cl)cc1N1CCN(C(c2ccc(C#N)cc2)c2nnnn2C2CCCC2)CC1 (stereo not given)	L major viab 71.0 (no result: PolyA inhibitor, Calb FLC, T cruzi inh)
CCOC(=O)C1=C(Nc2ccccc2)CC(C)(O)C(C(=O)OCC)C1c1ccccc1 (stereo not given)	T cruzi inh 76
COc1ccccc1-c1c(C)[nH]n2c(=O)c(Cc3ccccc3)c(C)nc12	none
COc1ccc(-c2cn3cc(C)ccc3n2)cc1Br	L major viab 84
CCN1CCN(c2ccc(S(=O)(=O)N3CCCCC3)cc2NC(=O)c2ccc([N+](=O)[O-])o2)CC1	T cruzi inh 60 (no result: L major viab, NALP1 yeast inh)
COc1ccc(C)cc1NC(=O)c1ccccc1N(C)S(=O)(=O)c1ccccc1	none (no result: L major viab)
CN(Cc1ccccc1)S(=O)(=O)c1ccc2[nH]c(=O)ccc2c1	none (no result: L major viab)
Cc1cc(C)c2ccc(/C=N/O)nc2c1O	none (no result: L major viab, NALP1 yeast inh)
CC1CCCN(C(=O)Cc2cn(Cc3cccc(Cl)c3)c3ccccc23)C1 (stereo not given)	L major viab 97, T cruzi inh 55
Cc1cc(C)n(-c2nc(NC(C)(C)C)nc(NC(C)(C)C)n2)n1	none
COc1ccc(CCC(=O)N2CCN(c3ccc([N+](=O)[O-])cc3)CC2)cc1OC	none (no result: L major viab)
COc1ccc(NS(=O)(=O)c2cc([N+](=O)[O-])ccc2N/N=C\c2c(C)[nH]c3ccccc23)cc1	L major viab 98
Cc1nn(-c2ccccc2)c(C)c1C(=O)Nc1nnc(-c2ccco2)o1	Calb FLC 84
O=C(Nc1nnc(-c2ccco2)o1)c1ccc(Cl)s1	none (no result: L major viab)
Nc1nc(N)nc(-c2ccc(Oc3ccccc3)cc2)n1	none
COc1ccc(Nc2cc(Nc3ccccc3)ncn2)cc1	none (no result: L major viab)
COc1ccc(/C=N/n2c(N)c(S(=O)(=O)c3cccs3)c3nc4ccccc4nc32)cc1OC	L major viab 62.5
O=C(CCNC(=O)c1ccccc1Cl)Nc1nc(-c2ccc3ccccc3c2)cs1	L major viab 80, T cruzi inh 56
C[C@H](NC(=O)c1ccc(C(C)(C)C)cc1)C(=O)N1CCOCC1	none (no result: PolyA inhibitor, L major viab, Calb FLC, T cruzi inh, NALP1 yeast inh)
Cc1ccc(/C=C2\CCC3=C2OC(N)=C(C#N)C3c2ccc(C)cc2)cc1 (stereo not given)	L major viab 100
COC(=O)/C(C#N)=C/c1c(Oc2cc(C)cc(C)c2)nc2c(C)cccn2c1=O	L major viab 97
COc1ccccc1NC(=O)c1cnc(Nc2ccccc2OC)c2ccccc12	L major viab 95
OC(COc1ccc2ccccc2c1)CN1CCCC1 (stereo not given)	L major viab 74, Calb FLC inconclusive
CN(CC(=O)NC(=O)NC1CCCCC1)CC(=O)Nc1ccc(Cl)cc1	none (no result: PolyA inhibitor, L major viab, Calb FLC, T cruzi inh, NALP1 yeast inh)
COc1ccccc1NC(=O)c1cc(OC)c(OC)cc1[N+](=O)[O-]	none
COc1ccc(S(=O)(=O)N2CCCCC2)cc1NC(=O)c1ccco1	none (no result: L major viab)
CC(=O)C1=C(Nc2ccccc2)CC(C)(O)C(C(C)=O)C1c1ccccc1 (stereo not given)	none (no result: L major viab)
COC(=O)c1ccc2nc(C)cc(Nc3ccc(N(C)C)cc3)c2c1	L major viab 67.2
Cc1ccc(N=C2C(=S)N(c3ccc(C)cc3)C(=N)N2/N=C/c2ccc(Cl)cc2)cc1	L major viab 100
CCS(=O)(=O)c1ccc2oc(SCC(=O)Nc3ccc(OC)c(OC)c3)nc2c1	none
CC(=O)NC(c1cccc([N+](=O)[O-])c1)c1c(OC(C)=O)ccc2ccccc12 (stereo not given)	L major viab 71 (no result: NALP1 yeast inh)
CN(CC(=O)Nc1ccc(N2CCOCC2)cc1)Cc1cc(=O)n2ccsc2n1	none
CCCCc1c(C)c(C#N)c2nc3ccccc3n2c1Cl	L major viab 100.3 (no result: NALP3 yeast inh)
CN1CCN(C2Cc3ccccc3Sc3ccc(Cl)cc32)CC1 (stereo not given)	none (no result: PolyA inhibitor, L major viab, Calb FLC, T cruzi inh, NALP1 yeast inh)
CC(O)c1nc2ccccc2n1Cc1ccccc1 (stereo not given)	none (no result: L major viab)
CCOC(=O)Cc1csc(NC(=O)c2cccnc2)n1	none (no result: NALP1 yeast inh)
CCn1c(=O)c2cc(C(=O)N(C)CC(OC)OC)sc2c2ccccc21	none (no result: L major viab)
COCCn1c(=O)[nH]c(=O)c2cc(C(=O)c3cc(Cl)ccc3O)cnc21	Calb FLC 88.5
CN(C)CCNC=C(C(=O)Nc1ccc(Cl)cc1Cl)C(=O)Nc1ccc(Cl)cc1Cl	NALP1 yeast inh 80.4
Cc1ccc(S(=O)(=O)CCC(=O)NCc2ccccc2)cc1	L major viab 57
Cc1nc2ncnn2c(C)c1CCC(=O)NC(C)c1ccc2c(c1)OCCO2 (stereo not given)	none
CN1CCc2cccc3c2[C@@H]1Cc1ccc(O)c(O)c1-3	NALP1 yeast inh 86 (no result: PolyA inhibitor, Calb FLC, T cruzi inh)
COc1ccc(C(C(=O)Nc2ccc(C(C)C)cc2)N(C)C(=O)c2ccc(=O)[nH]c2)cc1 (stereo not given)	none
CCCC1CCC(c2nc(-c3cccnc3)no2)CC1 (stereo not given)	none
Brc1ccc(OCc2ccccc2)c(CNCc2ccncc2)c1	L major viab 94, T cruzi inh 56
COc1cc(OC)c(C2C3=C(CCCC3=O)Nc3nc4ccccc4n32)cc1OC (stereo not given)	L major viab 99.4
COc1cccc(-c2cc3nc(-c4ccccc4)cc(N4CCC5(CC4)OCCO5)n3n2)c1	L major viab 63, T cruzi inh 55
Cc1cc(=O)[nH]c2c1cnn2Cc1ccccc1	none
Cc1ccc(C(=O)CN2C(=O)c3ccccc3S2(=O)=O)cc1	none (no result: L major viab)
CC1CC(C)CN(S(=O)(=O)c2ccc(C(=O)Nc3nnc(C4CC4)o3)cc2)C1 (stereo not given)	none (no result: L major viab)
O=C(CCNC(=O)C1CCN(S(=O)(=O)c2ccc(F)cc2)CC1)NCc1ccccc1Cl	none (no result: L major viab)
COc1ccc(-c2nc3c4ccccc4ccn3c2CN2CCCCC2)cc1	L major viab 100.0, Calb FLC inconclusive
CCOc1ccccc1C(=O)N[C@H](C(=O)Nc1nc2c(s1)CCCC2)C(C)C	T cruzi inh 69
O=C(CS(=O)(=O)c1ccccc1)Nc1nnc(C(F)(F)F)s1	none (no result: L major viab)
Cc1ccc(NC(=O)CSc2nc3ccc(Nc4nc(N5CCOCC5)nc(N5CCOCC5)n4)cc3s2)cc1	none (no result: PolyA inhibitor, L major viab, T cruzi inh)
O=C(NCC1CCCN(Cc2cccc(C(F)(F)F)c2)C1)c1ccc(F)cc1 (stereo not given)	L major viab 80, T cruzi inh 57
CN1CCN(c2ccc(S(=O)(=O)N3CCCCC3)cc2NC(=O)c2ccc(F)cc2F)CC1	none
c1coc(CNc2c3c(nc4ccccc24)CCC3)c1	L major viab 88, T cruzi inh 69
Cc1cc(NCc2ccco2)n2ncnc2n1	none
